Results on 8 compounds are retold here after ChEMBL document CHEMBL1811802, “Synthesis and significant cytostatic activity of 7-hetaryl-7-deazaadenosines” (J Med Chem, 2011).

The subject of one test is A549. Put plainly: Cytostatic activity against human A549 cells after 5 days by SRB assay. In kind it is functional. To be noted: A549, 120 h. The procedure, abridged:
(§1)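 Cells seeded per line density, overnight at 37 °C; day-zero plate TCA-fixed. 5-fold serial dilutions added, 5-day incubation; TCA fixation, 0.057% SRB in 1% acetic acid 30 min, dye dissolved in 10 mM Tris pH 10.5, A500. Growth relative to day-zero and untreated; GIC50 from sigmoidal dose–response fit; mean of two independent experiments.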
(Sulforhodamine B stains cellular protein and so reports cell mass.)

In another test the test system is NCI-H23. Put plainly: Cytostatic activity against human NCI-H23 cells after 5 days by SRB assay. To be noted: NCI-H23, 120 h. In kind it is functional. The procedure, abridged: as §1
The next test concerns DU-145. Put plainly: Cytostatic activity against human DU145 cells after 5 days by SRB assay. The class given is functional. The settings on record: DU-145, 120 h. The procedure, abridged:
as §1

A further test deals with PC-3. Put plainly: Cytostatic activity against human PC3 cells after 5 days by SRB assay. The class given is functional. To be noted: PC-3, 120 h. The gist of the method: as §1
The next test concerns HCT-116. Put plainly: Cytostatic activity against human HCT116 cells after 5 days by SRB assay. In kind it is functional. The settings on record: HCT-116, 120 h. The procedure, abridged: as §1
The test system of another test is HCT-15. Put plainly: Cytostatic activity against human HCT15 cells after 5 days by SRB assay. The class given is functional. To be noted: HCT-15, 120 h. The procedure, abridged: as §1
Test [1] is described as follows: Cytostatic activity against human Hs578 cells after 5 days by SRB assay. In kind it is functional. To be noted: Hs578, 120 h. The gist of the method: as §1
The next test has as its system MT4. Put plainly: Cytostatic activity against human MT4 cells after 5 days by SRB assay. In kind it is functional. The settings on record: MT4, 120 h.
The subject of another test is HL-60. Put plainly: Cytotoxicity against human HL60 cells after 3 days by XTT assay. The class given is functional, cell-based. The settings on record: HL-60, 72 h. The gist of the method: (§2)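 Suspension-grown cell lines, 3-day compound incubation; viability read by XTT metabolic assay; IC50 averaged from four independent experiments.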
A general note: Formazan colour is commonly taken as a measure of viable cells.

Test [2] is described as follows: Cytotoxicity against human HeLaS3 cells after 3 days by XTT assay. The class given is functional, cell-based. To be noted: HeLa S3, 72 h. The procedure, abridged: as §2
A further test deals with CCRF-CEM. Put plainly: Cytotoxicity against human CCRF-CEM cells after 3 days by XTT assay. To be noted: 72 h. In kind it is functional, cell-based. The gist of the method: as §2
The target in a further test is Adenosine kinase (Homo sapiens, UniProt P55263). Put plainly: Inhibition of human ADK using [3H]-adenosine by scintillation counting.
Adenosine kinase, sequence (P55263 whole entry): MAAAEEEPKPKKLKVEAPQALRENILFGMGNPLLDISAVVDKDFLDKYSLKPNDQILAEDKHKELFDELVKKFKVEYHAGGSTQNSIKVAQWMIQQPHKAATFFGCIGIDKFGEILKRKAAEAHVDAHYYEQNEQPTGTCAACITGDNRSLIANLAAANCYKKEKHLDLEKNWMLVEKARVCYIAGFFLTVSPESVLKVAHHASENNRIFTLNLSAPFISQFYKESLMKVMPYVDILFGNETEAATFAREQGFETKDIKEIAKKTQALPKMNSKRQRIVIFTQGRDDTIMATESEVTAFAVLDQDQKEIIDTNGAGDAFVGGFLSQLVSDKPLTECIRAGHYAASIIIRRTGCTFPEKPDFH
The next test deals with BT-549. Put plainly: Cytostatic activity against human BT549 cells after 5 days by SRB assay. The class given is functional. The settings on record: BT-549, 120 h. The gist of the method:
as §1

Turning to `COc1ccc(-c2cn([C@@H]3O[C@H](CO)[C@@H](O)[C@H]3O)c3ncnc(N)c23)cc1`, the concentration for 50% growth inhibition (GI50) with A549 came out at 701 nM; with NCI-H23, 856 nM; in the test with DU-145 it was 152 nM; with PC-3 it was 1110 nM; in the test with HCT-116 it was 633 nM; with HCT-15, 544 nM. The GI50 in [1] was 811 nM; in the test on MT4, 4300 nM. The IC50 in the test with HL-60 is greater than 10000 nM; in test [2], greater than 10000 nM; in the test on CCRF-CEM it was greater than 10000 nM; at Adenosine kinase, greater than 2000 nM.
With `Nc1ncnc2c1c(-c1nccs1)cn2[C@@H]1O[C@H](CO)[C@@H](O)[C@H]1O`, the GI50 in the test with NCI-H23 stood at 5 nM; with PC-3, 42 nM; with HCT-116, 93 nM; in test [1] it was 15 nM; in the test on MT4 it was 42 nM. The results for the IC50 (in the test on HL-60; in [2]; in the test on CCRF-CEM) were 1610 nM, 40 nM and 20 nM, respectively.
As for `Nc1ncnc2c1c(-c1ccc[nH]1)cn2[C@@H]1O[C@H](CO)[C@@H](O)[C@H]1O`, the GI50 with A549 is 160 nM; in the test with NCI-H23, 333 nM; in the test with PC-3 it was 87.8 nM; in the test with HCT-116, 65.2 nM; in test [1], 113 nM; in the test on BT-549, 129 nM. Also, the IC50 in the test on HL-60 came out at 2040 nM; in test [2], 1040 nM; in the test on CCRF-CEM it was 160 nM.
Consider `Nc1ncnc2c1c(-c1cc[nH]n1)cn2[C@@H]1O[C@H](CO)[C@@H](O)[C@H]1O`, for which the concentration for 50% growth inhibition (GI50) came out at 35 nM in the test with NCI-H23; 15 nM in the test on PC-3; 18 nM in the test with HCT-116; 8 nM in test [1]; 18 nM in the test with MT4. In addition, the IC50 is greater than 20000 nM in the test with HL-60, 690 nM in [2], 130 nM with CCRF-CEM and greater than 10000 nM against Adenosine kinase.
For the compound `Nc1ncnc2c1ccn2[C@@H]1O[C@H](CO)[C@@H](O)[C@H]1O` [TUBERCIDIN], the concentration for 50% growth inhibition (GI50) with A549 was 1 nM; with NCI-H23 it was 11 nM; with DU-145, 18 nM; in the test on PC-3, 48 nM; in the test with HCT-116, 1 nM; in the test with HCT-15, 11 nM. Further, the results for the GI50 (in [1]; in the test on MT4) were 98 nM and 21 nM, respectively.
In the case of `Nc1ncnc2c1c(-c1ncc[nH]1)cn2[C@@H]1O[C@H](CO)[C@@H](O)[C@H]1O`, the GI50 in the test with NCI-H23 was 6 nM; in the test on PC-3, 1 nM; with HCT-116, 2 nM; in [1] it was 1 nM; in the test on MT4, 49 nM. In addition, the IC50 with HL-60 was 100 nM; in test [2] it was 440 nM; with CCRF-CEM, 70 nM; against Adenosine kinase, greater than 5000 nM.
`Nc1ncnc2c1c(-c1cc3ccccc3o1)cn2[C@@H]1O[C@H](CO)[C@@H](O)[C@H]1O`: the GI50 in the test with A549 was 7020 nM; in the test with NCI-H23, 5400 nM; in the test on PC-3 it was 6290 nM; with HCT-116 it was 3740 nM; in test [1], 6730 nM; with BT-549, greater than 10000 nM. Further, in the test with MT4, the GI50 worked out at 4800 nM. For the same compound, the IC50 was greater than 10000 nM in the test with HL-60, greater than 10000 nM in [2], 3950 nM with CCRF-CEM and greater than 10000 nM on Adenosine kinase.
As to `Nc1ncnc2c1c(-c1ccc3ccccc3c1)cn2[C@@H]1O[C@H](CO)[C@@H](O)[C@H]1O`, the GI50 in the test on NCI-H23 is 5350 nM; in the test on DU-145, 1050 nM; with HCT-116, 5670 nM; in [1], 2160 nM. For the same compound, the IC50 in the test with HL-60 was greater than 10000 nM; in [2] it was greater than 10000 nM; in the test with CCRF-CEM it was greater than 10000 nM; against Adenosine kinase, greater than 5000 nM.

Usually GI50 stands for the concentration at which growth is held to half of that of the control. Higher therefore signals lower sensitivity of the cells. As usually defined, the IC50 is the point on the concentration scale where inhibition reaches its midpoint.
